Measurements reported in ChEMBL document CHEMBL3352416, “Discovery of carbohybrid-based 2-aminopyrimidine analogues as a new class of rapid-acting antimalarial agents using image-based cytological profiling assay” (J Med Chem, 2014).
Activity calls are given as the source filed them. No cut-off for these calls is given here.

Assays:
[1] = tested on: Plasmodium falciparum; experiment: Antimalarial activity against Plasmodium falciparum HB3 by automated image mining based cytological profiling assay; assay type: functional
In short: (§1)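 Parasite cultures in 384-well format, read by automated imaging. Infected erythrocytes detected by DAPI nuclear staining against WGA-AlexaFluor 488 host-cell stain, and viability by Mitotracker Red CMXRos. Total culture parasitaemia quantified. EC50 given as mean±SD of two independent experiments, each in duplicate.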

[2] = tested on: Plasmodium chabaudi; experiment: Antimalarial activity against Plasmodium chabaudi infected in BALB/c mouse assessed as reduction in parasitaemia level treated intraperitoneally on day 1 to day 3 post-infection measured on day 4 post-infection by Giemsa staining based light microscopy; assay type: functional
In short: (§2)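 Groups of five BALB/c mice infected i.p. with 2 × 10^7 P. chabaudi-parasitized erythrocytes. Day 1 pre-treatment parasitaemia read from tail-blood thin smears, then i.p. dosing at 0.03, 0.3, 3, 10 or 30 mg/kg, repeated for two more days. Day 4 parasitaemia scored by light microscopy of Giemsa-stained thin smears; dose-response evaluated by probit analysis.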

[3] = tested on: Plasmodium falciparum; experiment: Antimalarial activity against Plasmodium falciparum W2 by automated image mining based cytological profiling assay; assay type: functional, organism-based; in short: as §1
[4] = tested on: Plasmodium chabaudi; experiment: Antimalarial activity against Plasmodium chabaudi infected in BALB/c mouse assessed as reduction in accumulation of ring-stage parasites level at 3 to 30 mg/kg, ip treated on day 1 to day 3 post-infection measured on day 4 post-infection by Giemsa staining based light microscopy; assay type: functional, organism-based; in short: as §2
[5] = tested on: Plasmodium chabaudi; experiment: Antimalarial activity against Plasmodium chabaudi infected in BALB/c mouse assessed as reduction in blood parasitaemia level at 3 to 30 mg/kg, ip treated on day 1 to day 3 post-infection measured on day 4 post-infection by Giemsa staining based light microscopy; assay type: functional, organism-based; in short: as §2
[6] = tested on: Plasmodium falciparum; experiment: Antimalarial activity against tightly synchronized Plasmodium falciparum K1 assessed as parasite stage accumulation index at early ring stages at 10 uM treated at 6 to 30 hrs post-invasion by automated image mining based cytological profiling assay; assay type: functional, organism-based
[7] = tested on: Plasmodium falciparum; experiment: Antimalarial activity against tightly synchronized Plasmodium falciparum K1 assessed as parasite stage accumulation index at late ring stages at 10 uM treated at 6 to 30 hrs post-invasion by automated image mining based cytological profiling assay; assay type: functional, organism-based
[8] = Stability in human liver microsomes assessed as remaining compound level at 1 uM incubated for 5 mins in presence of NADPH measured after 30 mins by LC/MS/MS method; assay type: ADME; details: read-out: Stability
In short: (§3)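 Percent parent compound remaining after 30 min incubation with liver microsomes; n = 3.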

[9] = Half life in Sprague-Dawley rat at 5 mg/kg, ip; assay type: ADME, organism-based; parameters: dose 5 mg/kg, route intraperitoneal; details: in vivo
[10] = Cmax in Sprague-Dawley rat at 5 mg/kg, ip; assay type: ADME, organism-based; parameters: dose 5 mg/kg, route intraperitoneal; details: in vivo
[11] = Half life in Sprague-Dawley rat at 1 mg/kg, ip; assay type: ADME, organism-based; parameters: dose 1 mg/kg, route intraperitoneal; details: in vivo
[12] = Cmax in Sprague-Dawley rat at 1 mg/kg, ip; assay type: ADME, organism-based; parameters: dose 1 mg/kg, route intraperitoneal; details: in vivo
[13] = AUC in Sprague-Dawley rat at 1 mg/kg, ip; assay type: ADME, organism-based; parameters: dose 1 mg/kg, route intraperitoneal; details: plasma
[14] = tested on: Plasmodium falciparum; experiment: Antimalarial activity against tightly synchronized Plasmodium falciparum K1 assessed as parasite stage accumulation index at schizonts stages at 10 uM treated at 6 to 30 hrs post-invasion by automated image mining based cytological profiling assay; assay type: functional, organism-based
[15] = Stability in mouse liver microsomes assessed as remaining compound level at 1 uM incubated for 5 mins in presence of NADPH measured after 30 mins by LC/MS/MS method; assay type: ADME; details: read-out: Stability; in short: as §3
[16] = AUC in Sprague-Dawley rat at 5 mg/kg, ip; assay type: ADME, organism-based; parameters: dose 5 mg/kg, route intraperitoneal; details: plasma
[17] = tested on: Plasmodium falciparum; experiment: Antimalarial activity against Plasmodium falciparum K1 by automated image mining based cytological profiling assay; assay type: functional, organism-based; in short: as §1
[18] = Selectivity index, ratio of CC50 for human HepG2 cells to EC50 for Plasmodium falciparum; assay type: toxicity, cell-based; details: read-out: Ratio CC50/EC50
In short: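 Ratio of HepG2 CC50 (resazurin assay) to the highest EC50 among P. falciparum K1, HB3 and W2. Parasite EC50 values are means of two independent experiments, each run in duplicate.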

[19] = Tmax in Sprague-Dawley rat at 1 mg/kg, ip; assay type: ADME, organism-based; parameters: dose 1 mg/kg, route intraperitoneal; details: in vivo
[20] = tested on: Plasmodium falciparum; experiment: Antimalarial activity against tightly synchronized Plasmodium falciparum K1 assessed as parasite stage accumulation index at trophozoites stages at 10 uM treated at 6 to 30 hrs post-invasion by automated image mining based cytological profiling assay; assay type: functional, organism-based
[21] = Tmax in Sprague-Dawley rat at 5 mg/kg, ip; assay type: ADME, organism-based; parameters: dose 5 mg/kg, route intraperitoneal; details: in vivo

EC50 [1]: 80 nM | EC50 [3]: 80 nM | remaining at 30 min, 1 µM [8]: 89% | half-life [9]: 347 min | Cmax [10]: 3070 ng/mL | half-life [11]: 382 min | Cmax [12]: 1030 ng/mL | AUC [13]: 8200 ng·h/mL | remaining at 0.5 h, 1 µM [15]: 81.6% | AUC [16]: 26600 ng·h/mL | EC50 [17]: 92 nM | Tmax [19]: 3.4 h | Tmax [21]: 4 h
Structure (SMILES): COc1ccc(CO[C@@H]([C@H](COC(c2ccccc2)(c2ccccc2)c2ccccc2)N=[N+]=[N-])[C@H](OCc2ccc(OC)cc2)c2cnc(N(C)C)nc2)cc1
inhibition [2]: Dose dependent effect | ED50 ([2]; ip): 0.12 mg/kg | inhibition [4]: Active | inhibition [5]: Active | Activity [6]: Active | Activity [7]: Active | Activity [14]: Active | selectivity ratio [18]: > 1000 | Activity [20]: Active
